Screening data from PubChem.
Many of the other results were omitted from the sample, so hits are more common in it than they were.
TLR9-MyD88 block: inhibitors of TLR9-MyD88 association in cells, primary screen, cell-based, CHO, BLA complementation, fluorescence; Toll-like receptor 9 (Homo sapiens) + Myeloid differentiation primary response protein …; CCF4 FRET ratio; inhibition, % at 4.98 µM; 0.21% of 340,000 active;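 active = inhibition above the mean over all tested compounds plus 3 SD, cut at about 21% in these data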
TLR4 MyD88 comp: inhibitors of TLR4-MyD88 association in cells, primary screen, cell-based, HeLa CL3-4, BLA complementation, FRET ratio | Toll-like receptor 4 (Homo sapiens) + Myeloid differentiation primary response protein … | HeLa CL3-4 TLR4/MyD88 BLA complementation | inhibition, % at 8.4 µM | 0.18% of 200,000 active | AID 861, 2007; in the data active = inhibition above about 25%
NOD2-RIPK2 inh: NOD2-RIPK2 binding disruptors in cells, primary screen, fluorescence, CHO cells, BLA complementation; inhibition, % at 4.98 µM; CCF4 ratio; Receptor-interacting serine/threonine-protein kinase 2 (Homo sapiens), O43353; AID 624267, 2012; 0.38% of 360,000 active; in the data active = inhibition above about 21%
Target sequence (O43353 whole entry, looked up): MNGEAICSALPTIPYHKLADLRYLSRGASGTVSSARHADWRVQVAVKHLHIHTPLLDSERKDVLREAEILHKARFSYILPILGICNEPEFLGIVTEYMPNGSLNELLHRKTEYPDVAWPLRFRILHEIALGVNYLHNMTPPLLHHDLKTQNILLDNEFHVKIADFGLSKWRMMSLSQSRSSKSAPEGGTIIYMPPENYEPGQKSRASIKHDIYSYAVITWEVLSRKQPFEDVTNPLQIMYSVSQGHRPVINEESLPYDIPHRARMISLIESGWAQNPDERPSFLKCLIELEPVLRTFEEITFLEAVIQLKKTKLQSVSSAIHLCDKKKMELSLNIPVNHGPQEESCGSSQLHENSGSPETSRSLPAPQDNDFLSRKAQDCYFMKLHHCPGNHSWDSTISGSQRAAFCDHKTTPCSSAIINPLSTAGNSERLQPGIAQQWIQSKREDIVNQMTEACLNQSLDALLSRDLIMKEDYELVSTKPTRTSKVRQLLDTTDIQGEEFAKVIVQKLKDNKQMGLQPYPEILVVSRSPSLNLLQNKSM
CHOP UPR activ: activators of apoptotic CHOP UPR arm, primary screen, cell-based, CHO-CHOP luciferase reporter, luminescence, uHTS; UPR activation; percent of tunicamycin response over DMSO baseline; activation, % at 10 µM; 0.34% of 330,000 active; AID 449763, 2010;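 active = at 10 µM dose, activation of 40% or more, normalized to positive control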
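assay system = CHO CHOP reporter cells | amount = 500 CHO-CHOP cells per well | buffer or medium = F12 with 10% FBS | incubation = 16-18 h cell attachment, then 6 h compound exposure, 37 °C | detection = luminescence read with Steady-Glo | read-out = percent activation relative to tunicamycin control | controls = tunicamycin high control, DMSO low control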
CHOP inh: inhibitors of CHOP promoter induction, primary screen, cell-based, unfolded protein response, luciferase reporter | CHO-K1 CHOP-promoter luciferase, tunicamycin-induced, 15-18 h | 3.8% of 220,000 active | inhibition, % at 10 µM;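 active = compounds that reduced the stress-induced luciferase reporter signal by more than about 70% of percent inhibition, limit read from the data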
XBP1 UPR activ: activators of adaptive XBP1 UPR arm, primary screen, cell-based, CHO-XBP1 luciferase reporter, luminescence, uHTS; IRE1-XBP1 UPR activation; percent of tunicamycin response, DMSO as zero; activation, % at 20 µM; 0.33% of 330,000 active; AID 463104, 2010;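 active = versus positive control, 20 µM dose yields 30% or more activation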
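Material – CHO cell line with stable XBP1 luciferase reporter · Buffer or medium – F12 plus 10% FBS · Compound – single point, 20 µM final compound, 1% DMSO · Schedule – 16-18 h cell attachment at 37 °C, then 6 h compound exposure · Signal – Steady-Glo luminescence read · Benchmarks – high control tunicamycin 10 µg/mL final, low control DMSO vehicle only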
XBP1 UPR conf: IRE1-XBP1 UPR arm activators, confirmation, cell-based, CHO-XBP1 luciferase reporter, luminescence, single concentration; activation, % at 20 µM; 63% of 1,000 active; shares compounds with XBP1 UPR activ; AID 485299, 2010;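 active = reporter signal at least 30% of the positive control's activation in two or more of four replicate wells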
A number is an active result; i = inactive; nt = no result shown.

SMILES	TLR9-MyD88 block	TLR4 MyD88 comp	NOD2-RIPK2 inh	CHOP UPR activ	CHOP inh	XBP1 UPR activ	XBP1 UPR conf
Cc1cc(C)cc(-n2nnnc2SCC(=O)Nc2nc(-c3ccc(Cl)cc3)cs2)c1	i	i	i	i	76.2	34.2	i
COc1ccc(/C=N/NC(=O)Nc2cccc3nsnc23)cc1OC	i	i	i	i	83.0	73.6	i
OC(COc1cccc2ccccc12)CN1CCN(c2ccc(Cl)cc2)CC1 (configuration not stated)	i	nt	i	i	i	i	nt
COc1ccc(-c2ccc(CN3C(C(C)C)C(=O)N(Cc4cn(CC5CCCCC5)nn4)CCS3(=O)=O)cc2)cc1 (configuration not stated)	i	nt	i	nt	nt	nt	nt
CNC(=O)c1ccc(-n2nc(C)cc2-c2ccccc2)cc1	i	i	i	i	i	43.8	i
COc1ccc(C(=O)/C=C/C(=O)N(Cc2ccccc2OC)C(C(=O)NC2CCCCC2)c2ccncc2)c(O)c1 (configuration not stated)	i	i	i	i	i	i	nt
CCOC(=O)c1nnc(-c2ccccc2)nc1Sc1ccccc1Cl	i	i	i	i	i	38.1	67.8
O=C(Nc1cccc(Cl)c1)c1nc[nH]c1C(=O)NCCCCNC(=O)c1[nH]cnc1C(=O)Nc1cccc(Cl)c1	i	nt	i	i	nt	60.2	i
Cc1ccc(C(C[N+](=O)[O-])c2c(-c3ccccc3O)[nH][nH]c2=O)cc1 (configuration not stated)	i	i	i	i	i	31	i
CNc1cnc(-c2ccc(C(=O)N3CCOCC3)cc2)cn1	nt	nt	i	nt	nt	nt	nt
O=C(CSc1nnc(CNC(=O)c2c(F)cccc2F)o1)c1ccc(Cl)cc1	i	nt	i	nt	nt	nt	nt
CC1=CC(C)[C@H](/C=N/n2c(=O)[nH]c3c([nH]c4ccc(Br)cc43)c2=O)C(C)C1 (some centres not stated)	i	i	i	i	i	80	100
Cc1cccc(NC(=O)COC(=O)CCc2c[nH]c3ccccc23)c1C	i	nt	i	i	nt	i	nt
CC(=O)c1sc(NC(=O)COc2ccc(Cl)cc2C)nc1C	i	nt	i	i	i	i	nt
COc1ccc(-c2cc(C(=O)Nc3cc(OC)cc(C(=O)Nc4cccc(C(F)(F)F)c4)c3)[nH]n2)cc1	i	nt	i	i	i	37	i
COC(=O)C1=C(CSCc2ccccc2)NC(=O)NC1c1cc(C)ccc1C (configuration not stated)	i	i	i	i	i	i	nt
C=CC[C@@H](CC(=O)N[C@@H](CO)Cc1ccccc1)C(=O)NC[C@@H](OC(=O)[C@@H](CC=C)Cc1ccc(F)cc1)c1ccccc1	i	nt	i	i	nt	32	i
CCOC(=O)c1ccc(-c2ccc3c(=O)c4ccccc4n(C)c3c2)cc1F	i	nt	i	i	nt	100	i
COc1ccc(Nc2ncnc3sc(C)cc23)c(OC)c1	i	nt	i	i	nt	30.5	i
Cc1ccc(S(=O)(=O)N2C[C@H]3C(=O)C[C@@H](c4ccccc4)N(S(=O)(=O)c4ccc(C)cc4)[C@H]3C[C@H]2c2cccs2)cc1	nt	nt	i	nt	nt	nt	nt
COC(=O)c1ccc(/C=C/C(=O)c2ccc(OC)c(OC)c2)cc1	i	i	i	i	i	i	nt
CN(C)c1ccc(C(=O)/C=C/c2ccc(Br)cc2)cc1	i	i	i	i	i	i	nt
CC(C)OP(=O)(OC(C)C)C(Nc1ccccc1)c1ccc2c(c1)OCO2 (configuration not stated)	i	i	i	i	i	i	nt
Cc1ccc(Cn2c(Sc3ncccn3)nc3c2c(=O)[nH]c(=O)n3C)cc1	i	i	i	i	i	i	nt
O=c1c2ccccc2nc(COc2ccccc2)n1/N=C/c1ccc(O)c(O)c1	i	nt	i	i	i	32	i
SMILES	TLR9-MyD88 block	TLR4 MyD88 comp	NOD2-RIPK2 inh	CHOP UPR activ	CHOP inh	XBP1 UPR activ	XBP1 UPR conf
Cc1ccc2nc(Nc3nc(-c4ccccc4)cc(=O)[nH]3)nc(C)c2c1	i	i	i	i	i	67	72
C/C(=N\N=C(/N)SC1CC(=O)N(c2ccccc2)C1=O)c1cccs1 (configuration not stated)	i	i	i	i	i	i	nt
COc1ccc(-c2c(-c3cc(OC)cc(OC)c3)n(C)c3ccc(-c4cnc(N)nc4)cc23)cc1	i	nt	i	i	nt	189.2	132.1
CCOC(=O)c1nnc(-c2ccc(C)cc2)nc1Sc1cccc(Cl)c1	i	i	i	i	i	48.3	45.6
Cc1c(O)ccc(/C=N/Nc2nc(-c3cccnc3)nc3ccccc23)c1O	i	nt	i	i	i	36	i
CCn1nc(C)cc1C(=O)Sc1cccc(Br)c1	i	nt	i	i	i	97.1	i
C=C(C)[C@@H]1CC[C@]2(C(=O)O)CC[C@]3(C)C(CCC4[C@@]5(C)CC[C@H](O)C(C)(C)C5CC[C@]43C)C12 (some centres not stated)	i	nt	i	i	nt	40	i
Cc1ccc(CNC(=O)c2ccc3c(=O)n4c(-c5ccc(C)cc5)csc4nc3c2)cc1	i	nt	i	i	79.1	46.3	120.0
O=C(Nc1ccc2nn(-c3ccccc3)nc2c1)c1ccc(Br)o1	i	i	i	i	73	35	i
COC(=O)C1=C(C)N(Cc2ccccc2)C(=NCc2cccc(Cl)c2)N[C@H]1c1cccc(F)c1	i	nt	i	i	nt	45.1	i
COc1ccc(S(=O)(=O)N2CCN(S(=O)(=O)c3ccc4c(c3)OCCO4)CC2)cc1	i	i	i	i	i	37.6	i
CC1(C)CC(=O)C(C=Nc2ccc3cn[nH]c3c2)=C(O)C1	i	i	i	i	i	30	i
Cc1ccc2c(c1)C(=O)C(=O)N2Cc1ccc(Cl)cc1	i	nt	i	i	nt	37.2	29.9
Oc1ccccc1-c1cc(-c2ccc(F)cc2)n[nH]1	i	nt	i	i	nt	i	nt
O=C1C2C3C=CC(CC3)C2C(=O)N1/N=C/c1ccc(O)c(O)c1 (configuration not stated)	i	i	i	i	i	45	i
CCN(CC)c1ccc(/C=N/NC(=O)c2cccc(S(=O)(=O)Nc3ccccc3OC)c2)cc1	i	i	i	i	i	i	nt
COc1ccc(CN2C[C@@H](CO)O[C@@H](n3cnc4c(N(C)C)ncnc43)C2)cc1	nt	nt	i	nt	nt	nt	nt
